Columns and labels:
Format in all cases: cell-based
[1] = test system: HepG2; assay: Antiproliferative SRB assay, HepG2; conditions: Homo sapiens, HepG2, 72 h, read-out: HepG2 IC50 (μM) ± SD
How it was run: (§1)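 Cells from ATCC, grown in RPMI-1640 with 10% heat-inactivated FBS and penicillin–streptomycin at 37 °C, 5% CO2. They were trypsinized and seeded 24 h before treatment. Test compound was given at 0.01, 0.1, 1, 10 and 100 μg mL−1 for 72 h beside untreated controls. Cells were fixed in 10% TCA (1 h, 4 °C), stained with 0.4% SRB (10 min, dark), rinsed in 1% acetic acid, dissolved in Tris–HCl, and read at 540 nm.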

[2] = test system: EA.hy926; assay: SRB assay on normal cells EA.hy926; conditions: Homo sapiens, EA.hy 926, 72 h, read-out: EA.hy926 IC50 (μM) ± SD
How it was run: as §1

[3] = test system: HCT116; assay: Antiproliferative SRB assay, HCT116; conditions: Homo sapiens, HCT-116, 72 h, read-out: HCT116 IC50 (μM) ± SD
How it was run: as §1

[4] = test system: MCF-7; assay: Antiproliferative SRB assay, MCF-7; conditions: Homo sapiens, MCF7, 72 h, read-out: MCF-7 IC50 (μM) ± SD
How it was run: as §1

Row | IC50 [1] [µM] | IC50 [3] [µM] | IC50 [4] [µM] | SMILES | IC50 [2] [µM]
1 | 36.5 | 82.5 | 72.9 | O=C(NNc1nc(-c2ccccc2)cs1)c1cc2ccccc2oc1=O [6a, 2-Oxo-N′-(4-phenylthiazol-2-yl)-2H-chromene-3-carbohydrazide] | 31.9
2 | 1.6 | 1.9 | 2.1 | COc1cccc2c1C(=O)c1c(O)c3c(c(O)c1C2=O)C[C@@](O)(C(=O)CO)C[C@@H]3O[C@H]1C[C@H](N)[C@H](O)[C@H](C)O1 [Doxorubicin, reference compound] | 1.7
3 | 9.9 | 6.5 | 10.3 | N#CCC(=O)NNc1nc(-c2ccccc2)cs1 [compound 7, 2-cyano-N′-(4-phenylthiazol-2-yl)acetohydrazide] | 11.6
